Measurements as given in ChEMBL document CHEMBL5325460, “Versatile anti-infective properties of pyrido- and dihydropyrido[2,3-d]pyrimidine-based compounds” (Bioorg Med Chem, 2023).

How the values were obtained:
[1] = system: Toxoplasma gondii; assay: Antiparasitic activity against Toxoplasma gondii RH tachyzoites infected in African green monkey Vero cells assessed as parasitic growth inhibition incubated for 72 hrs by inverted microscopic analysis; type: functional, organism-based
In short: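 RH-strain tachyzoites grown on Vero host cells in RPMI 1640 with 10% FBS and exposed to a range of concentrations, with atovaquone as positive control. Infected cells counted under an inverted microscope; inhibition % = (1 − infected treated / infected control) × 100. IC50 from concentration–response curves at 72 h; means of at least three independent experiments.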

[2] = Cytotoxicity against African green monkey Vero cells assessed as reduction in cell viability measured after 3 days by MTT assay; type: toxicity, cell-based; details: chlorocebus sabaeus, time 3 day
In short: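 Vero cells held 3 days with graded doses in RPMI 1640 with 5% FBS. Viability read by MTT colorimetry at 540 nm. CC50 from concentration–response curves against untreated controls; means of at least three independent experiments.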

[3] = Selectivity index, ratio of CC50 for cytotoxicity against African green monkey Vero cells to IC50 for antiparasitic activity against Toxoplasma gondii RH tachyzoites infected in African monkey Vero cells; type: toxicity, cell-based; details: read-out: Ratio CC50/IC50
In short: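 SI = Vero CC50 (3-day MTT, 540 nm read) divided by T. gondii RH IC50 (Vero host cells, microscopic count of infected cells); both values from concentration–response curves at 72 h.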

[4] = system: Leishmania major; assay: Antileishmanial activity against Leishmania major amastigotes infected in mouse macrophages assessed as parasite growth inhibition measured after 72 hrs by MTT based ELISA reader analysis; type: functional, organism-based; details: Macrophage
In short: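 L. major promastigotes from a patient isolate; amastigotes from infected BALB/c mice, grown inside mouse macrophages. Viable parasites read by MTT absorbance at 570 nm.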

[5] = target: Human immunodeficiency virus type 1 reverse transcriptase (Human immunodeficiency virus 1, UniProt Q72547); assay: Inhibition of wild type HIV-1 reverse transcriptase RNase-associated RNase H activity using RNA/DNA template-primer as substrate
In short: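 RNase H activity of wild-type RT, run independently of RDDP, with RDS1759 as positive control. Assays in triplicate; IC50 reported ± error.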

[6] = system: Leishmania major; assay: Antileishmanial activity against Leishmania major promastigotes assessed as parasite growth inhibition measured after 72 hrs by MTT based ELISA reader analysis

| IC50 [5] | Compound | IC50 [1] | CC50 at 72 h [2] | selectivity ratio [3] | IC50 [4] | IC50 [6] |
| --- | --- | --- | --- | --- | --- | --- |
| 20.3 µM | COc1ccc(C2C3=C(Nc4[nH]c(=O)[nH]c(=O)c42)c2ccccc2C3=O)cc1OC (stereo not drawn) | 7.31 µM | 8.03 µM | 1.1 | 6.94 µM | > 31 µM |
|  | COc1ccc(-c2c3c(nc4[nH]c(=O)[nH]c(=O)c24)-c2ccccc2C3=O)cc1OC | 1.12 µM | 0.87 µM | 0.78 | 6.73 µM | 29.4 µM |
|  | COc1cc(C2C3=C(Nc4[nH]c(=O)[nH]c(=O)c42)c2ccccc2C3=O)cc(Br)c1OC (stereo not drawn) | 0.73 µM | 0.5 µM | 0.69 | 16.4 µM | > 25.9 µM |
|  | COc1cc(-c2c3c(nc4[nH]c(=O)[nH]c(=O)c24)-c2ccccc2C3=O)cc(Br)c1OC | 1.87 µM | 2.31 µM | 1.24 | 16.2 µM | 26 µM |
| 8.7 µM | CCOC(=O)C(=O)CC(=O)/C=C/c1cccn1Cc1ccccc1Cl |  |  |  |  |  |
| 21.5 µM | COc1cc(C2C3=C(Nc4[nH]c(=O)[nH]c(=O)c42)c2ccccc2C3=O)cc(OC)c1OC (stereo not drawn) | 2.77 µM | 2.1 µM | 0.76 | 21.2 µM | > 28.8 µM |
|  | COc1cc(C2C3=C(Nc4[nH]c(=O)[nH]c(=O)c42)c2ccccc2C3=O)cc(I)c1OC (stereo not drawn) | 0.47 µM | 0.42 µM | 0.89 | 14 µM | > 23.6 µM |
|  | O=C1C2=C(Nc3[nH]c(=O)[nH]c(=O)c3C2c2cccc(Br)c2)c2ccccc21 (stereo not drawn) | 11.4 µM | 16.1 µM | 1.42 | 36.5 µM | 11.6 µM |
| 17.1 µM | COc1cc(C2C3=C(Nc4[nH]c(=O)[nH]c(=O)c42)c2ccccc2C3=O)cc(OC)c1O (stereo not drawn) | 11 µM | 6.08 µM | 0.55 | 21.2 µM | 31.7 µM |
|  | COc1ccc(C2C3=C(Nc4[nH]c(=O)[nH]c(=O)c42)c2ccccc2C3=O)cc1F (stereo not drawn) | 9.71 µM | 7.16 µM | 0.74 | 16.9 µM | 7.16 µM |
|  | COc1cc(-c2c3c(nc4[nH]c(=O)[nH]c(=O)c24)-c2ccccc2C3=O)cc(OC)c1OC | 2.09 µM | 2.02 µM | 0.97 | 5.8 µM | > 29 µM |
|  | COc1cc(C2C3=C(Nc4[nH]c(=O)[nH]c(=O)c42)c2ccccc2C3=O)cc(Cl)c1OC (stereo not drawn) | 0.41 µM | 0.3 µM | 0.73 | 6.17 µM | > 28.6 µM |
| 93.4 µM | O=C1C2=C(Nc3[nH]c(=O)[nH]c(=O)c3C2c2cccc(O)c2)c2ccccc21 (stereo not drawn) | 23.7 µM | 9.46 µM | 0.4 | 27 µM | > 34.8 µM |
|  | COc1ccc(C2C3=C(Nc4[nH]c(=O)[nH]c(=O)c42)c2ccccc2C3=O)cc1Br (stereo not drawn) | 1.81 µM | 1.73 µM | 0.96 | 1.9 µM | > 27.6 µM |
|  | COc1cc(-c2c3c(nc4[nH]c(=O)[nH]c(=O)c24)-c2ccccc2C3=O)cc(Cl)c1OC | 0.69 µM | 0.85 µM | 1.23 | 18.6 µM | 28.2 µM |
|  | COc1ccc(-c2c3c(nc4[nH]c(=O)[nH]c(=O)c24)-c2ccccc2C3=O)cc1F | 9.25 µM | 4.11 µM | 0.44 | 15.7 µM | 6.68 µM |
| > 100 µM | COc1ccc(C2C3=C(Nc4[nH]c(=O)[nH]c(=O)c42)c2ccccc2C3=O)cc1O (stereo not drawn) | 11.4 µM | 8.99 µM | 0.79 | 21.3 µM | > 32.1 µM |
|  | COc1ccc(-c2c3c(nc4[nH]c(=O)[nH]c(=O)c24)-c2ccccc2C3=O)cc1Br | 11.8 µM | 9.55 µM | 0.91 | 35.8 µM | 25.1 µM |
|  | COc1ccc(C2C3=C(Nc4[nH]c(=O)[nH]c(=O)c42)c2ccccc2C3=O)cc1C (stereo not drawn) | 9.81 µM | 2.89 µM | 0.3 | 22.2 µM | > 32.3 µM |
| 11.2 µM | O=C1C2=C(Nc3[nH]c(=O)[nH]c(=O)c3C2c2ccc(O)c(O)c2)c2ccccc21 (stereo not drawn) | 9.99 µM | 7.03 µM | 0.7 | > 33.3 µM | > 33.3 µM |
| > 100 µM | COc1cc(C2C3=C(Nc4[nH]c(=O)[nH]c(=O)c42)c2ccccc2C3=O)ccc1O (stereo not drawn) | 8.35 µM | 6.16 µM | 0.74 | 21.3 µM | 35.4 µM |
| > 100 µM | O=C1C2=C(Nc3[nH]c(=O)[nH]c(=O)c3C2c2ccc(O)cc2)c2ccccc21 (stereo not drawn) | 20 µM | 3.95 µM | 0.2 | 22 µM | > 34.8 µM |
|  | COc1cc(-c2c3c(nc4[nH]c(=O)[nH]c(=O)c24)-c2ccccc2C3=O)cc(I)c1OC | 2.47 µM | 2.22 µM | 0.9 | 15.4 µM | 23 µM |
|  | C[C@@H]1[C@H](O)[C@@H](C)/C=C/C=C/C=C/C=C/C=C/C=C/C=C/[C@H](O[C@@H]2O[C@H](C)[C@@H](O)[C@H](N)[C@@H]2O)C[C@@H]2O[C@](O)(C[C@@H](O)C[C@@H](O)[C@H](O)CC[C@@H](O)C[C@@H](O)CC(=O)O[C@H]1C)C[C@H](O)[C@H]2C(=O)O [AMPHOTERICIN B] |  |  |  |  | 0.83 µM |
|  | O=C1C(O)=C([C@H]2CC[C@H](c3ccc(Cl)cc3)CC2)C(=O)c2ccccc21 [ATOVAQUONE] | 0.07 µM | 9.5 µM | 136 |  |  |
